According to ChEMBL document CHEMBL1149808, “Cyclic nucleotide phosphodiesterase type 4 inhibitors: evaluation of pyrazolo[1,5-a]-1,3,5-triazine ring system as an adenine bioisostere” (Eur J Med Chem, 2008):

Legend:
[1] = Inhibition of PDE4
How it was run: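 PDE4 from bovine aorta media layer; [³H]-cAMP hydrolysis, two-step assay, with 1 mM EGTA and cGMP 50 added to suppress PDE3, 50 mM Tris-HCl pH 7.5, 2 mM magnesium acetate, 1 mg/mL BSA, 1% DMSO. IC50 by regression over concentration-response data, mean of three runs.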

[2] = Inhibition of PDE1 at 10 uM in absence of calmodulin
[3] = Inhibition of PDE1 at 10 uM in presence of calmodulin
How it was run: (§1)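 PDE1 purified from bovine aorta media layer; two-step radioassay with [³H]-cGMP substrate in 50 mM Tris-HCl pH 7.5, 2 mM magnesium acetate, 1 mg/mL BSA. Calmodulin-activated state: 18 nM calmodulin plus 10 mM CaCl₂. Inhibitors from DMSO, 1% final. IC50 by regression from concentration-response curves, mean of three determinations.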

[4] = target: T1, cGMP-dependent 3',5'-cyclic phosphodiesterase (Bos taurus) (UniProt P14099); assay: Inhibition of bovine aorta PDE2 at 10 uM in absence of cGMP
T1 sequence (whole entry): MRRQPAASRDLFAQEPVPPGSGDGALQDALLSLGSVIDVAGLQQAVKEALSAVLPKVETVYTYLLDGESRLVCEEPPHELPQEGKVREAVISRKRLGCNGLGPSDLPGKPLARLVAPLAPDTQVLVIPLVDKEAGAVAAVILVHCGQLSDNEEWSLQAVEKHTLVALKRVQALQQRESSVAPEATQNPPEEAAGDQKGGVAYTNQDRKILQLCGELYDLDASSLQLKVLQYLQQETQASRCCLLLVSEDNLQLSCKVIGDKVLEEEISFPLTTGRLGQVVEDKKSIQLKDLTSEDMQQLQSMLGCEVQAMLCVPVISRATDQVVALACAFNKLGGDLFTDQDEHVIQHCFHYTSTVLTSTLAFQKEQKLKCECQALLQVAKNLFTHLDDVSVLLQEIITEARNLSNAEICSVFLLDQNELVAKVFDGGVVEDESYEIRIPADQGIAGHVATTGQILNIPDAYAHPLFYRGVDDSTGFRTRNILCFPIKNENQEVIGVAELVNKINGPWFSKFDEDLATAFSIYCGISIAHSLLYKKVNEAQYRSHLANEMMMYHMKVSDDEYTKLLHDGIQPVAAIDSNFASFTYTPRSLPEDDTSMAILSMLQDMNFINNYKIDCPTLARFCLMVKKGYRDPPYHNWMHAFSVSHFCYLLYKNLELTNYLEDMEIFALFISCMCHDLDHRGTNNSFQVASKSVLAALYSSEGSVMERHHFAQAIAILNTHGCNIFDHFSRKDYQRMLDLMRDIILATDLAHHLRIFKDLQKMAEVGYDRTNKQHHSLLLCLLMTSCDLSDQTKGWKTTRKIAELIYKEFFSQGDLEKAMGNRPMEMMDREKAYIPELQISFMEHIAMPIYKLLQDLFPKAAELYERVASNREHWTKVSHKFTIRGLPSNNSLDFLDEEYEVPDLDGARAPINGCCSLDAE

[5] = target: T1, cGMP-dependent 3',5'-cyclic phosphodiesterase (Bos taurus); assay: Inhibition of bovine aorta PDE2 at 10 uM in presence of cGMP
How it was run: (§2)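 PDE2 isolated from cultured bovine aortic endothelial cells; two-step assay using [³H]-cAMP plus 1 mM EGTA in 50 mM Tris-HCl pH 7.5, 2 mM magnesium acetate, 1 mg/mL BSA; activated state with 5 cGMP. DMSO 1% final; IC50 by regression from concentration-response curves, three determinations.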

[6] = Inhibition of PDE3 at 10 uM
How it was run: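 Bovine aortic media PDE3, two-step assay with [³H]-cAMP plus 1 mM EGTA in Tris-HCl 50 mM pH 7.5, 2 mM Mg acetate, BSA 1 mg/mL; rolipram 50 present to block PDE4 contamination. DMSO 1% final.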

[7] = Inhibition of PDE5 at 10 uM
How it was run: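 Bovine aortic media PDE5 measured as [³H]-cGMP hydrolysis in two-step assay with 1 mM EGTA, 50 mM Tris-HCl pH 7.5, 2 mM magnesium acetate, 1 mg/mL BSA; inhibitor in DMSO, 1% final.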

PBMC = assay: Antiinflammatory activity in human PBMC assessed as inhibition of LPS-stimulated TNFalpha release after 24 hrs by trypan blue exclusion test; type: functional, cell-based; conditions: in the assay text read “ELISA” for “trypan blue exclusion test”
How it was run: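 Human PBMCs from density-gradient interface, washed in HBSS-CMF, 2 × 10⁶ cells/mL, exposed to drug 10^-8 to 10^-5 M with or without Salmonella abortus equi LPS, 24 h, 37 °C, 5% CO₂. Supernatants stored at -80 °C, then TNFα measured by two-site ELISA (OD 450 nm, o-phenylenediamine), interpolated on standard curve by four-parameter logistics; viability by Trypan blue exclusion.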

[8] = Inhibition of PDE1 in presence of calmodulin; how it was run: as §1
[9] = target: T2, cGMP-dependent 3',5'-cyclic phosphodiesterase (Bos taurus, UniProt P14099); assay: Inhibition of bovine aorta PDE2 in presence of cGMP; how it was run: as §2
T2 sequence (P14099 whole entry): T1 sequence (whole entry)

CNc1nc(C)nc2c(-c3cc4ccccc4o3)cnn12 showed an IC50 [1] of 6200 nM.
In the case of CCCc1nc(NC)c2ncn(Cc3ccccc3)c2n1, the IC50 [1] is reported as 88 nM.
With CCCc1nc(NC)n2ncc(Cc3ccccc3OC)c2n1 the IC50 [1] was 13 nM, the inhibition [2] was 27% and the inhibition [3] was 35%. It also gave an inhibition [4] of 19%, an inhibition [5] of 31% and an inhibition [6] of 16%. The inhibition [7] was 38% and the Activity (PBMC) was “Dose-dependent effect”.
CNc1nc(C)nc2c(-c3ccco3)cnn12 gave an IC50 [1] of 3100 nM.
Compound CNc1nc(C(F)(F)F)nc2c1ncn2Cc1ccccc1OC has an IC50 [1] of 1.4 nM.
Work on CCCc1nc(NC)c2ncn(Cc3ccccc3OC)c2n1 yielded an IC50 [1] of 7 nM.
In the case of CCC(O)c1cnn2c(NC)nc(C)nc12 (stereo not given), the IC50 [1] is reported as 4800 nM.
Compound CNc1nc(C)nc2c(-c3ccccc3)cnn12 has an IC50 [1] of 270 nM, an inhibition [2] of 21% and an inhibition [3] of 20%. It also gave an inhibition [4] of 3.6%, an inhibition [5] of 11% and an inhibition [6] of 2.7%. The inhibition [7] was 11%.
In the case of CC#Cc1cnn2c(NC)nc(C)nc12, the IC50 [1] is reported as 6400 nM.
With CNc1nc(C)nc2c1ncn2Cc1ccccc1 the IC50 [1] was 280 nM.
Compound CNc1nc(C)nc2c(-c3cccc4ccccc34)cnn12 has an IC50 [1] of 210 nM.
For CNc1nc(C)nc2c(-c3cccc(C(F)(F)F)c3)cnn12, the IC50 [1] was 130 nM.
Work on CNc1nc(C)nc2c(Cc3ccccc3)cnn12 yielded an IC50 [1] of 98 nM, an inhibition [2] of 37% and an inhibition [4] of 19%. The inhibition [6] was 8.6%, the inhibition [7] was 33% and the IC50 [8] was 14 µM. It also gave an IC50 [9] of 56 µM.
For CNc1nc(C(F)(F)F)nc2c(Cc3ccccc3OC)cnn12, the IC50 [1] was 11 nM, the inhibition [2] was 20% and the inhibition [4] was 16%. For the same compound, the inhibition [6] was 24%, the inhibition [7] was 74% and the Activity (PBMC) was “Dose-dependent effect”.
With CNc1nc(C)nc2c(-c3cc4ccccc4s3)cnn12 the IC50 [1] was 3500 nM.
In the case of CNc1nc(C)nc2c(C(=O)c3ccccc3)cnn12, the IC50 [1] is reported as 120 nM, the inhibition [2] is reported as 16% and the inhibition [3] is reported as 29%. It also gave an inhibition [4] of 15%, an inhibition [5] of 17% and an inhibition [6] of 11%. For the same compound, the inhibition [7] was 8%.
For CNc1nc(C)nc2c(Cc3cccs3)cnn12, the IC50 [1] was 70 nM.
For CNc1nc(C(F)(F)F)nc2c(Cc3ccccc3)cnn12, the IC50 [1] was 77 nM and the Activity (PBMC) was “Dose-dependent effect”.
Compound CNc1nc(C)nc2c(Cc3ccoc3)cnn12 has an IC50 [1] of 78 nM.
Work on CNc1nc(C)nc2c(-c3cccc([N+](=O)[O-])c3)cnn12 yielded an IC50 [1] of 1200 nM.
For CCCc1nc(NC)n2ncc(Cc3ccccc3)c2n1, the IC50 [1] was 48 nM, the inhibition [2] was 24% and the inhibition [3] was 25%. It also gave an inhibition [4] of 20%, an inhibition [5] of 20% and an inhibition [6] of 10%. For the same compound, the inhibition [7] was 16%.
CNc1nc(C)nc2c1ncn2Cc1ccccc1OC showed an IC50 [1] of 61 nM.
Compound CNc1nc(C)nc2c(-c3ccccc3Cl)cnn12 has an IC50 [1] of 2900 nM.
CNc1nc(C)nc2c(-c3cccc(C(C)=O)c3)cnn12 showed an IC50 [1] of 540 nM.
In the case of CNc1nc(C)nc2c(Cc3ccc4ccccc4c3)cnn12, the IC50 [1] is reported as 270 nM.
With CCCC#Cc1cnn2c(NC)nc(C)nc12 the IC50 [1] was 410 nM.
CNc1nc(C)nc2c(Cc3ccco3)cnn12 showed an IC50 [1] of 100 nM.
Work on CNc1nc(C)nc2c(-c3cccs3)cnn12 yielded an IC50 [1] of 2400 nM.
